Data as given in ChEMBL document CHEMBL1149381, “New arylthioindoles: potent inhibitors of tubulin polymerization. 2. Structure-activity relationships and molecular modeling studies” (J Med Chem, 2006).
pIC50: −log10 of the molar value. Calls of active or inactive are those of the source. The calls are words filed in the database; no cut-off is given here.

What was measured:
[1] = system: MCF7; assay: Inhibition of growth of MCF7 cells; type: functional, cell-based; details: Homo sapiens
[2] = molecular target: Tubulin; assay: Inhibition of tubulin polymerization; type: functional, Homo sapiens
Method in brief: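 Tubulin 10 µM in 0.8 M monosodium glutamate (pH 6.6), preincubated 15 min at 30 °C with varying drug, chilled on ice, then GTP added to 0.4 mM. Turbidity followed at 350 nm for 20 min at 30 °C. Extent of assembly measured and IC50 derived.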

[3] = system: SCLC; assay: Inhibition of growth of SCLC cells; type: functional, cell-based; details: Homo sapiens
[4] = molecular target: Tubulin (Homo sapiens) (UniProt P68371+Q9H4B7+P0DPH7+P68366+Q13509+Q71U36+P04350+Q3ZCM7+P07437+P68363+Q9BQE3+Q6PEY2+Q13885+Q9BVA1+Q9BUF5); assay: Displacement of [3H]colchicine from tubulin; type: protein-complex assay; details: concentration not given here
Method in brief: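 [3H]Colchicine 5.0 µM with 1.0 µM tubulin and 5.0 µM inhibitor, incubated 10 min at 37 °C. Result given as % inhibition of colchicine binding.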

[5] = molecular target: Heat shock protein HSP 90-alpha (Homo sapiens) (UniProt P07900); assay: Binding affinity to Hsp90-alpha by fluorescent polarization assay
Method in brief: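 Fluorescence polarization competition with recombinant Hsp90α (30 nM) and GM-BODIPY (fluorescent geldanamycin, 5 nM) in 20 mM K-HEPES pH 7.3, 50 mM KCl, 5 mM MgCl2, 20 mM Na2MoO4, 0.01% NP40, 0.1 mg/mL bovine gamma globulin, 2 mM DTT. Shaken 24 h at 4 °C, mP read. EC50 = competitor concentration displacing 50% of probe.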

Row | Compound | pIC50 [1] | pIC50 [2] | inhibition [4] [%] | Activity [5] | pIC50 [3]
1 | COC(=O)c1[nH]c2cc(OC)ccc2c1Sc1ccccc1 | < 5.60 | < 4.40 | – | – | –
2 | COC(=O)c1[nH]c2ccc(OC)cc2c1S(=O)(=O)c1ccccc1 | < 5.60 | < 4.40 | – | – | –
3 | CC(C)(C)OC(=O)c1[nH]c2ccccc2c1Sc1ccccc1 | < 5.60 | < 4.40 | – | – | –
4 | CCOC(=O)c1[nH]c2ccc(OC)cc2c1Sc1ccc(OC)cc1 | < 5.60 | < 4.40 | – | – | < 5.00
5 | CCOC(=O)c1[nH]c2cc(OC)c(OC)cc2c1S(=O)(=O)c1ccccc1 | < 5.60 | < 4.40 | – | – | –
6 | CC(C)CCOC(=O)c1[nH]c2ccccc2c1Sc1ccccc1 | < 5.60 | < 4.40 | – | – | –
7 | COC(=O)c1[nH]c2ccc(Cl)cc2c1Sc1cc(OC)c(OC)c(OC)c1 | – | – | 57 | inactive | –
8 | COC(=O)c1[nH]c2ccc(Cl)cc2c1S(=O)(=O)c1ccccc1OC | < 5.60 | < 4.40 | – | – | –
9 | O=C(OCc1ccccc1)c1[nH]c2ccccc2c1Sc1ccccc1 | < 5.60 | < 4.40 | – | – | –
10 | CCOC(=O)c1[nH]c2ccccc2c1Sc1cc(OC)c(OC)c(OC)c1 | – | – | 51 | – | –
11 | COC(=O)c1[nH]c2ccc(Cl)cc2c1S(=O)(=O)c1cccc(OC)c1 | < 5.60 | 4.51 | – | – | < 5.00
12 | CCCOC(=O)c1[nH]c2ccccc2c1Sc1ccccc1 | < 5.60 | < 4.40 | – | – | –
13 | COC(=O)c1[nH]c2ccc(Cl)cc2c1S(=O)(=O)c1ccc(OC)cc1 | < 5.60 | < 4.40 | – | – | –
14 | CC(C)OC(=O)c1[nH]c2ccccc2c1Sc1ccccc1 | < 5.60 | 4.74 | – | – | –
15 | COC(=O)c1[nH]c2cc(OC)c(OC)cc2c1Sc1cc(OC)c(OC)c(OC)c1 | 5.80 | < 4.40 | – | – | –
16 | CCCCOC(=O)c1[nH]c2ccccc2c1Sc1ccccc1 | < 5.60 | < 4.40 | – | – | –
17 | CCOC(=O)c1[nH]c2ccccc2c1Sc1ccc(OC)cc1 | < 5.60 | < 4.40 | – | – | < 5.00
18 | COC(=O)c1[nH]c2cccc(OC)c2c1Sc1ccccc1 | < 5.60 | < 4.40 | – | – | –
19 | CCOC(=O)c1[nH]c2ccccc2c1Sc1ccccc1OC | < 5.60 | 4.92 | – | – | –
20 | CCC(C)OC(=O)c1[nH]c2ccccc2c1Sc1ccccc1 (centres undefined) | < 5.60 | < 4.40 | – | – | –
21 | CCOC(=O)c1[nH]c2cc(OC)c(OC)cc2c1Sc1ccccc1 | < 5.60 | 4.85 | – | – | –

Now from value to compound, other results behind:

Row | pIC50 [1] | pIC50 [2] | inhibition [4] [%] | Activity [5] | Compound | pIC50 [3]
22 | 7.47 | 5.66 | 82 | – | COC(=O)c1[nH]c2ccc(Cl)cc2c1Sc1cc(OC)cc(OC)c1 | 7.74
23 | 6.48 | 5.74 | 53 | – | COC(=O)c1[nH]c2ccc(Cl)cc2c1Sc1cccc(OC)c1 | 5.49
24 | 6.46 | 4.80 | – | – | CCOC(=O)c1[nH]c2ccc(OC)cc2c1Sc1ccccc1OC | 5.66
25 | 5.89 | 5.38 | 34 | – | COC(=O)c1[nH]c2ccc(Cl)cc2c1Sc1ccccc1OC | 5.15
26 | 6.55 | 5.51 | 39 | – | CCOC(=O)c1[nH]c2ccc(OC)cc2c1Sc1cccc(OC)c1 | 6.23
27 | 6.96 | 5.66 | 53 | – | CCOC(=O)c1[nH]c2ccc(Cl)cc2c1Sc1cc(OC)c(OC)c(OC)c1 | 7.03
28 | 6.00 | 4.66 | – | – | CCOC(=O)c1[nH]c2cc(OC)c(OC)cc2c1Sc1cc(OC)c(OC)c(OC)c1 | –
29 | 6.92 | 5.35 | 32 | – | COC(=O)c1[nH]c2ccc([N+](=O)[O-])cc2c1Sc1cc(OC)c(OC)c(OC)c1 | –
30 | 6.82 | 5.54 | 48 | – | CCOC(=O)c1[nH]c2ccccc2c1Sc1cccc(OC)c1 | 6.23
31 | 7.34 | 5.62 | 71 | – | CCOC(=O)c1[nH]c2ccc(OC)cc2c1Sc1cc(OC)c(OC)c(OC)c1 | –
